The subject of series [1] is Jejunum. The experiment in a line: Drug uptake in Wistar rat jejunum pre-perfused with 400 uM CES inhibitor BNPP assessed as rate of drug disappearance at 100 uM at pH 6.4 by in-situ single-pass perfusion method. The format is ADME, tissue-based. As to conditions: in vivo. Put shortly:
(§1)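 Same in situ jejunal single-pass perfusion, with carboxylesterase blocked by pre-perfusing the lumen with 400 µM BNPP for 40 min. Then 100 µM drug in luminal phosphate buffer (pH 5.4 or 6.4) at 0.2 ml/min. Vascular Krebs–Henseleit (pH 7.4) at 2.5 ml/min. Luminal, vascular and tissue levels measured by HPLC. Rates are luminal disappearance and appearance in lumen or mesenteric vein. Mean ± S.D., n = 3.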

Series [2] in a line: Drug hydrolysis in Wistar rat jejunal S9 fraction in presence of 1 mM CES inhibitor BNPP. The format is ADME, Jejunum. A digest of the protocol: (§2)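 Duodenal or jejunal mucosa from fasted rats homogenized in 50 mM HEPES (pH 7.4) with 1.15% KCl; S9 is the 9000 g supernatant. S9 pre-incubated 5 min at 37°C, then drug added at 10–500 µM final (1% DMSO). Run for 20 min, stopped with acetonitrile, temocaprilat formed measured by HPLC. Km and Vmax from Michaelis–Menten nonlinear fit. Inhibitor (1 mM BNPP) pre-incubated 5 min. Results as % of control.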

Series [3] relates to Jejunum. The experiment in a line: Drug uptake in Wistar rat jejunum pre-perfused with 400 uM CES inhibitor BNPP assessed as rate of drug appearance at 100 uM at pH 5.4 by in-situ single-pass perfusion method. Format: ADME, tissue-based. The note with it: in vivo, pH 5.4, 100 µM. Put shortly:
as §1

Series [4] relates to Jejunum. The experiment in a line: Drug uptake in Wistar rat jejunum pre-perfused with 400 uM CES inhibitor BNPP assessed as rate of temocaprilat disappearance at 100 uM at pH 5.4 by in-situ single-pass perfusion method. The format is ADME, tissue-based. As to conditions: in vivo, pH 5.4, 100 µM. A digest of the protocol:
as §1

In series [5] the test system is Jejunum. The experiment in a line: Drug uptake in Wistar rat jejunum pre-perfused with 400 uM CES inhibitor BNPP assessed as rate of temocaprilat appearance at 100 uM at pH 5.4 by in-situ single-pass perfusion method. The format is ADME, tissue-based. As to conditions: in vivo, pH 5.4, 100 µM. A digest of the protocol: as §1
For series [6], the system named is Jejunum. The series can be described thus: Apparent hydrolytic clearance in Wistar rat jejunum at 100 uM at pH 5.4 by in-situ single-pass perfusion method. Format: ADME, tissue-based. As to conditions: in vivo, pH 5.4, 100 µM. A digest of the protocol: (§3)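 Rats fasted 18–24 h, anesthetized with intraperitoneal pentobarbital. Isolated cannulated jejunal segment kept at 37°C in Krebs–Henseleit buffer with 3% BSA and 10 mM glucose. Vascular perfusion with Krebs–Henseleit (pH 7.4) at 2.5 ml/min. Lumen perfused at 0.2 ml/min with phosphate buffer (pH 5.4, 6.4 or 7.4) containing 100 µM drug plus FD-4. Luminal and vascular samples assayed by HPLC (UV 258 nm). Parameters normalized to 10 cm intestine. Mean ± S.D., n = 3–6.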

Series [7] has as its system Jejunum. The experiment in a line: Apparent hydrolytic clearance in Wistar rat jejunum at 100 uM at pH 6.4 by in-situ single-pass perfusion method. Format: ADME, tissue-based. As to conditions: in vivo, pH 6.4, 100 µM. Put shortly: as §3
The subject of series [8] is Jejunum. The series can be described thus: Apparent absorption clearance in Wistar rat jejunum at 100 uM at pH 6.4 by in-situ single-pass perfusion method. The format is ADME, tissue-based. As to conditions: in vivo. Put shortly: as §3
A short description of series [9]: Permeability in Wistar rat jejunum at 100 uM at pH 7.4 by in-situ single-pass perfusion method. Format: ADME, tissue-based. The note with it: other: in-situ single-pass perfusion of the jejunum, read-out: Peff (converted). Put shortly: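 Rats fasted 18–24 h and anesthetized with intraperitoneal pentobarbital. Jejunal loop perfused at 0.2 ml/min with phosphate buffer (pH 5.4, 6.4 or 7.4) containing 100 μM drug and FD-4 (0.1 mg/ml). Vascular perfusate was Krebs–Henseleit bicarbonate buffer (pH 7.4) at 2.5 ml/min, segment kept at 37°C. Drug and metabolite measured by HPLC (UV 258 nm). Peff normalized to 10 cm intestine; mean ± S.D., n = 3–6.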

Series [10] concerns Jejunum. The experiment in a line: Intracellular drug level in Wistar rat jejunum pre-perfused with 400 uM CES inhibitor BNPP at 100 uM at pH 5.4 by in-situ single-pass perfusion method. Format: ADME, tissue-based. As to conditions: in vivo, pH 5.4, 100 µM. Put shortly: as §1
The subject of series [11] is Jejunum. The series can be described thus: Intracellular drug level in Wistar rat jejunum assessed as temocaprilat level pre-perfused with 400 uM CES inhibitor BNPP at 100 uM at pH 5.4 by in-situ single-pass perfusion method. Format: ADME, tissue-based. As to conditions: in vivo, pH 5.4, 100 µM. Put shortly: as §1
The nature of series [12]: Permeability in Wistar rat jejunum pre-perfused with 400 uM CES inhibitor BNPP at 100 uM at pH 6.4 by in-situ single-pass perfusion method. Format: ADME, tissue-based. As to conditions: other: in-situ single-pass perfusion of the jejunum, pH 6.4, with BNPP (CES inhibitor) 400 uM, read-out: Peff (converted). Put shortly:
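Fasted, pentobarbital-anesthetized rats. Jejunum pre-perfused with BNPP (400 µM) for 40 min to inhibit CES. Lumen then perfused at 0.2 ml/min with 100 μM drug in phosphate buffer (pH 5.4 or 6.4). Vascular side received Krebs–Henseleit buffer (pH 7.4) at 2.5 ml/min. Luminal drug quantified by HPLC; Peff normalized to 10 cm segment; mean ± S.D., n = 3.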

Series [13] relates to Jejunum. The experiment in a line: Apparent absorption clearance in Wistar rat jejunum pre-perfused with 400 uM CES inhibitor BNPP at 100 uM at pH 6.4 by in-situ single-pass perfusion method. Format: ADME. As to conditions: in vivo, pH 6.4, 100 µM. Put shortly: as §1
Series [14] relates to Jejunum. The experiment in a line: Intracellular drug level in Wistar rat jejunum pre-perfused with 400 uM CES inhibitor BNPP at 100 uM at pH 6.4 by in-situ single-pass perfusion method. As to conditions: in vivo, pH 6.4, 100 µM. Format: ADME, tissue-based. Put shortly:
as §1

Series [15] concerns Jejunum. The experiment in a line: Drug hydrolysis in intact Wistar rat jejunum mucosal homogenate at 500 uM assessed per mg protein in presence of 100 uM CES inhibitor BNPP. The note with it: tissue homogenate. Format: ADME, tissue-based. A digest of the protocol: (§4)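 Jejunal mucosal homogenate or S9 (HEPES pH 7.4/KCl) taken from intact jejunum, or after 40 min perfusion with or without 400 µM BNPP. Protein at 400 µg/ml incubated at 37°C with 500 µM drug. Added BNPP (100 or 1000 µM) pre-incubated 5 min. Temocaprilat formed measured by HPLC and given as nmol/min/mg protein and % of control. Mean ± S.D., n = 4.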

Series [16] in a line: Drug hydrolysis in intact Wistar rat jejunal S9 fraction at 500 uM assessed per mg protein. As to conditions: s9, 500 µM. The format is ADME, Jejunum. A digest of the protocol:
as §4

The subject of series [17] is Jejunum. The experiment in a line: Drug hydrolysis in perfused Wistar rat jejunum mucosal homogenate at 500 uM assessed per mg protein. Format: ADME, tissue-based. As to conditions: tissue homogenate. Put shortly:
as §4

In series [18] the test system is Jejunum. The experiment in a line: Drug hydrolysis in perfused Wistar rat jejunum mucosal homogenate at 500 uM assessed per mg protein in presence of 400 uM CES inhibitor BNPP. As to conditions: tissue homogenate. Format: ADME, tissue-based. Put shortly: as §4
The nature of series [19]: Drug hydrolysis in perfused Wistar rat jejunal S9 fraction at 500 uM assessed per mg protein. The format is ADME, Jejunum. As to conditions: s9, 500 µM. Put shortly: as §4
The subject of series [20] is Jejunum. The series can be described thus: Apparent absorption clearance in Wistar rat jejunum at 100 uM at pH 5.4 by in-situ single-pass perfusion method. The format is ADME, tissue-based. As to conditions: in vivo, pH 5.4, 100 µM. A digest of the protocol: as §3
In series [21] the test system is Jejunum. The experiment in a line: Intracellular drug level in Wistar rat jejunum at 100 uM at pH 6.4 by in-situ single-pass perfusion method. Format: ADME, tissue-based. As to conditions: in vivo. A digest of the protocol:
as §3

Series [22] can be described thus: Drug hydrolysis in Wistar rat jejunal S9 fraction. The format is ADME, Jejunum. Put shortly: as §2
The nature of series [23]: Ratio of Vmax to Km for drug hydrolysis in Wistar rat duodenal S9 fraction assessed per mg protein. The format is ADME, Duodenum. Put shortly: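 Duodenal or jejunal mucosal S9 (9000 g supernatant) in 50 mM HEPES pH 7.4, pre-incubated 5 min at 37°C. Substrate added at 10–500 µM final in 1% DMSO and incubated 20 min; stopped with acetonitrile. Temocaprilat formation measured by HPLC. Km and Vmax from nonlinear Michaelis–Menten fit; intrinsic clearance as Vmax/Km; mean ± S.D.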

Molecules are shown by their SMILES.

As to `CCOC(=O)[C@H](CCc1ccccc1)N[C@H]1CS[C@H](c2cccs2)CN(CC(=O)O)C1=O` [TEMOCAPRIL], the CL was 2.44 nmol/min in the series with Jejunum [1]; 0.862 nmol/min with Jejunum [3]; 1.01 nmol/min in the series on Jejunum [4]; 1.01 nmol/min with Jejunum [5]; 34.4 µL/min in the series on Jejunum [6]; 35.4 µL/min with Jejunum [7]. In addition, in series [2], the Stability entry is given as “Stable”. Moreover, the entries for the “CL(app)” value in the series with Jejunum [8], in the series with Jejunum [13] and in the series with Jejunum [20] were 1.59 µL/min, 7.64 µL/min and 3.59 µL/min, respectively. Further, the Papp at 100 µM in [9] is 54.2 ×10⁻⁶ cm/s; in series [12] it was 38.7 ×10⁻⁶ cm/s. Also, the Drug uptake is listed as 20.6 nmol/g in the series on Jejunum [10], 17 nmol/g in the series on Jejunum [11], 15.4 nmol/g in the series with Jejunum [14] and 1.83 nmol/g in the series on Jejunum [21]. Further, the Drug degradation with Jejunum [15] was found to be 2.23 nmol/min; in series [16], 4.46 nmol/min; in the series with Jejunum [17], 3.96 nmol/min; with Jejunum [18], 2.05 nmol/min; in series [19], 4.28 nmol/min. For the same molecule, in [22], the Km came out at 47.3 µM. Also, the Vmax/Km in series [23] turned out to be 109 µL/min.
